{
  "source": "ChEMBL document CHEMBL1671867",
  "about": "“Novel polymyxin derivatives carrying only three positive charges are effective antibacterial agents” (Antimicrob Agents Chemother, 2008)",
  "key": {"[1]": {"assay": "Inhibition of [3H]gentamicin binding to brush border membrane of renal cortex", "outline": "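Brush border membrane vesicles prepared from male albino rat renal cortex by Mg2+-EGTA precipitation. Incubated with 20 μM [3H]gentamicin in 10 mM HEPES pH 7.5 with 300 mM mannitol, with or without compound, 60 min at 4°C. Then filtered, washed, and bound radioactivity counted by scintillation. IC50 fitted with the Hill equation.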"}, "V79": {"tested_on": "V79", "assay": "Cytotoxicity against chinese hamster V79 cells at […] to 128 ug/ml after 24 hrs", "type": "cell-based, Cricetulus griseus", "conditions": "v79, 24 h"}, "Klebsiella pneumoniae [2]": {"tested_on": "Klebsiella pneumoniae", "assay": "Antibacterial activity against Klebsiella pneumoniae by CLSI M7-A7 agar dilution method", "type": "functional", "outline": "(§1)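 Agar dilution on Mueller-Hinton agar with test substance at 0.25 to 32 μg/ml in twofold steps. Spots of about 10^4 CFU applied with a multipoint inoculator.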"}, "Enterobacter cloacae [3]": {"tested_on": "Enterobacter cloacae", "assay": "Antibacterial activity against Enterobacter cloacae ATCC 23355 by CLSI M7-A7 agar dilution method", "type": "functional"}, "Staphylococcus aureus": {"tested_on": "Staphylococcus aureus", "assay": "Antibacterial activity against Staphylococcus aureus ATCC 25923 by CLSI M7-A7 agar dilution method", "type": "functional", "outline": "as §1"}, "Escherichia coli [4]": {"tested_on": "Escherichia coli", "assay": "Antibacterial activity against Escherichia coli IH3080 assessed as growth inhibition at 10 ug after 18 hrs by […]", "type": "functional"}, "Serratia marcescens": {"tested_on": "Serratia marcescens", "assay": "Antibacterial activity against Serratia marcescens ATCC 8100 by CLSI M7-A7 agar dilution method", "type": "functional", "outline": "as §1"}, "Candida albicans": {"tested_on": "Candida albicans", "assay": "Antibacterial activity against Candida albicans ATCC 28366 by CLSI M7-A7 agar dilution method", "type": "functional"}, "Pseudomonas aeruginosa": {"tested_on": "Pseudomonas aeruginosa", "assay": "Antibacterial activity against Pseudomonas aeruginosa ATCC 27853 by CLSI M7-A7 agar dilution method", "type": "functional", "outline": "as §1"}, "Klebsiella oxytoca [5]": {"tested_on": "Klebsiella oxytoca", "assay": "Antibacterial activity against Klebsiella oxytoca CCUG51683 by CLSI M7-A7 agar dilution method", "type": "functional", "outline": "as §1"}, "Enterobacter cloacae [6]": {"tested_on": "Enterobacter cloacae", "assay": "Antibacterial activity against Enterobacter cloacae CCUG52947 by CLSI M7-A7 agar dilution method", "type": "functional"}, "Enterobacter cloacae [7]": {"tested_on": "Enterobacter cloacae", "assay": "Antibacterial activity against Enterobacter cloacae by CLSI M7-A7 agar dilution method", "type": "functional"}, "Klebsiella pneumoniae [8]": {"tested_on": "Klebsiella pneumoniae", "assay": "Antibacterial activity against Klebsiella pneumoniae CCUG45421 by CLSI M7-A7 agar dilution method", "type": "functional", "outline": "as §1"}, "Klebsiella oxytoca [9]": {"tested_on": "Klebsiella oxytoca", "assay": "Antibacterial activity against Klebsiella oxytoca ATCC 13182 by CLSI M7-A7 agar dilution method", "type": "functional", "outline": "as §1"}, "Citrobacter freundii": {"tested_on": "Citrobacter freundii", "assay": "Antibacterial activity against Citrobacter freundii ATCC 8090 by CLSI M7-A7 agar dilution method", "type": "functional"}, "Escherichia coli [10]": {"tested_on": "Escherichia coli", "assay": "Antibacterial activity against Escherichia coli SC 9252 by CLSI M7-A7 agar dilution method", "type": "functional"}, "Acinetobacter baumannii [11]": {"tested_on": "Acinetobacter baumannii", "assay": "Antibacterial activity against Acinetobacter baumannii ATCC 19606 by CLSI M7-A7 agar dilution method", "type": "functional"}, "Escherichia coli [12]": {"tested_on": "Escherichia coli", "assay": "Antibacterial activity against Escherichia coli by CLSI M7-A7 agar dilution method", "type": "functional", "outline": "as §1"}, "Escherichia coli [13]": {"tested_on": "Escherichia coli", "assay": "Antibacterial activity against Escherichia coli ATCC […] by CLSI M7-A7 agar dilution method", "type": "functional"}, "Escherichia coli [14]": {"tested_on": "Escherichia coli", "assay": "Antibacterial activity against Escherichia coli IH3080 by CLSI M7-A7 agar dilution method", "type": "functional"}, "Escherichia coli [15]": {"tested_on": "Escherichia coli", "assay": "Antibacterial activity against Escherichia coli IH3080 assessed as growth inhibition at 10 ug after 18 hrs by […] in presence of 1 ug/ml rifampin", "type": "functional"}, "Acinetobacter baumannii [16]": {"tested_on": "Acinetobacter baumannii", "assay": "Antibacterial activity against Acinetobacter baumannii by CLSI M7-A7 agar dilution method", "type": "functional"}, "Escherichia coli [17]": {"tested_on": "Escherichia coli", "assay": "Antibacterial activity against Escherichia coli IH3080 assessed as reduction in bacterial count at 2 ug/ml using 2 day old compound stock solution", "type": "functional", "parameters": "scale not given: the % may be the effect or the level left"}, "Escherichia coli [18]": {"tested_on": "Escherichia coli", "assay": "Antibacterial activity against Escherichia coli SC 9253 by CLSI M7-A7 agar dilution method", "type": "functional", "outline": "as §1"}},
  "data": [
    {"smiles": "CCCCCCCC(=O)N[C@H](C(=O)N[C@H](CO)C(=O)N[C@H]1CCNC(=O)[C@H]([C@@H](C)O)NC(=O)[C@H](CCN)NC(=O)[C@H](CCN)NC(=O)[C@H](CC(C)C)NC(=O)[C@@H](Cc2ccccc2)NC(=O)[C@H](CCN)NC1=O)[C@@H](C)O", "note": "[listing 1 of 2 here]", "values": [
      {"measurement": "IC50", "setting": "[1]", "result": 264, "unit": "µM"},
      {"measurement": "Activity", "setting": "V79", "result": "Non-toxic"}
    ]},
    {"smiles": "CCCCCCCC(=O)N[C@H](C(=O)N[C@H](CO)C(=O)N[C@H]1CCNC(=O)[C@H]([C@@H](C)O)NC(=O)[C@H](CCN)NC(=O)[C@H](CCN)NC(=O)[C@H](CC(C)C)NC(=O)[C@@H](Cc2ccccc2)NC(=O)[C@H](CCN)NC1=O)[C@@H](C)O", "note": "[listing 2 of 2 here]", "values": [
      {"measurement": "MIC", "setting": "Klebsiella pneumoniae [2]", "result": 1, "unit": "µg/mL"},
      {"measurement": "MIC", "setting": "Enterobacter cloacae [3]", "result": 2, "unit": "µg/mL"},
      {"measurement": "MIC", "setting": "Staphylococcus aureus", "result": "> 32", "unit": "µg/mL"},
      {"measurement": "inhibition zone (IZ)", "setting": "Escherichia coli [4]", "result": 171, "unit": "mm2"},
      {"measurement": "MIC", "setting": "Serratia marcescens", "result": "> 32", "unit": "µg/mL"},
      {"measurement": "MIC", "setting": "Candida albicans", "result": "> 32", "unit": "µg/mL"},
      {"measurement": "MIC", "setting": "Pseudomonas aeruginosa", "result": 8, "unit": "µg/mL"},
      {"measurement": "MIC", "setting": "Klebsiella oxytoca [5]", "result": 2, "unit": "µg/mL"},
      {"measurement": "MIC", "setting": "Enterobacter cloacae [6]", "result": 2, "unit": "µg/mL"},
      {"measurement": "MIC", "setting": "Enterobacter cloacae [7]", "result": 2, "unit": "µg/mL"},
      {"measurement": "MIC", "setting": "Klebsiella pneumoniae [8]", "result": 4, "unit": "µg/mL"},
      {"measurement": "MIC", "setting": "Klebsiella oxytoca [9]", "result": 2, "unit": "µg/mL"},
      {"measurement": "MIC", "setting": "Citrobacter freundii", "result": 2, "unit": "µg/mL"},
      {"measurement": "MIC", "setting": "Escherichia coli [10]", "result": 32, "unit": "µg/mL"},
      {"measurement": "MIC", "setting": "Acinetobacter baumannii [11]", "result": 8, "unit": "µg/mL"},
      {"measurement": "MIC", "setting": "Escherichia coli [12]", "result": 0.5, "unit": "µg/mL"},
      {"measurement": "MIC", "setting": "Escherichia coli [13]", "result": 1, "unit": "µg/mL"},
      {"measurement": "MIC", "setting": "Escherichia coli [14]", "result": 1, "unit": "µg/mL"},
      {"measurement": "inhibition zone (IZ)", "setting": "Escherichia coli [15]", "result": 214, "unit": "mm2"},
      {"measurement": "MIC", "setting": "Acinetobacter baumannii [16]", "result": 4, "unit": "µg/mL"},
      {"measurement": "Activity", "setting": "Escherichia coli [17]", "result": 98, "unit": "%"},
      {"measurement": "MIC", "setting": "Escherichia coli [18]", "result": "> 32", "unit": "µg/mL"}
    ]},
    {"smiles": "CCCCCCCC(=O)N[C@H](C(=O)N[C@H](CO)C(=O)N[C@H]1CCNC(=O)[C@H]([C@@H](C)O)NC(=O)[C@H](CCN)NC(=O)[C@H](CCN)NC(=O)[C@H](CC(C)C)NC(=O)[C@@H](Cc2ccccc2)NC(=O)[C@H](CCN)NC1=O)[C@@H](C)O.CS(=O)(=O)[O-].[Na+]", "values": [
      {"measurement": "Activity", "setting": "Escherichia coli [17]", "result": 90, "unit": "%"}
    ]}
  ]
}
